These results are taken from ChEMBL document CHEMBL1147806, “Structure-activity relationship studies on UK-2A, a novel antifungal antibiotic from Streptomyces sp. 517-02. Part 5: Roles of the 9-membered dilactone-ring moiety in respiratory inhibition” (2006).

A word on the MIC: it is the lowest concentration that inhibits growth of the organism. Low values mean a more susceptible organism, high ones a less susceptible organism.

The structures appear in SMILES notation. ≈ marks a conversion by molar mass, not a printed value.

The species named for one assay is Bos taurus. In words: Respiratory inhibition in bovine heart submitochondrial particles. Format: functional. The essentials: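 Bovine heart submitochondrial particles prepared by the Matsuno-Yagi and Hatefi method; uncoupler-stimulated respiration with 10 mM succinate as substrate, oxygen consumption followed by oxygen electrode at 25 °C.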
In the next assay the test system is Rhodotorula mucilaginosa. In words: Antifungal activity against Rhodotorula mucilaginosa IFO 0001. The format is functional. The essentials: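 Compounds dissolved in DMF; MIC by serial 2-fold agar dilution on Sabouraud dextrose agar, read after 48 h cultivation at 25 °C.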

In the case of `COc1ccnc(C(=O)N[C@H]2COC(=O)[C@H](Cc3ccccc3)[C@@H](OC(=O)C(C)C)[C@H](C)OC2=O)c1O`, the pI50 in the assay filed under Bos taurus is listed as 6. The molecule further had an MIC with Rhodotorula mucilaginosa below 0.1 µg/mL.

`CCCCCCOC(=O)CC[C@H](NC(=O)c1nccc(OC)c1O)C(=O)OCCCCCC` displayed a pI50 in the assay filed under Bos taurus of 6. This molecule displayed an MIC against Rhodotorula mucilaginosa of 3.13 µg/mL (≈ 6.71 µM).

On to `CCCCCCCOC(=O)CC[C@H](NC(=O)c1nccc(OC)c1O)C(=O)OCCCCCCC`, for which it took 50 µg/mL (≈ 101 µM) to inhibit growth in the assay on Rhodotorula mucilaginosa (MIC).

For `CCCCCCOC(=O)C[C@H](NC(=O)c1ccc(OC)c(OC)c1O)C(=O)OCCCCCC`, in the assay filed under Bos taurus, the pI50 turned out to be 4.9. This molecule returned an MIC in the assay with Rhodotorula mucilaginosa above 100 µg/mL.

Turning to `CCCCCCOC(=O)C[C@H](NC(=O)c1cc(O)c(OC)c(OC)c1O)C(=O)OCCCCCC`, in the assay filed under Bos taurus, the pI50 is listed as 5. For the same molecule, the MIC in the assay with Rhodotorula mucilaginosa amounted to 100 µg/mL (≈ 201 µM).

Molecule `CCCCCCOC(=O)CC[C@H](NC(=O)c1cccc(NC=O)c1O)C(=O)OCCCCCC` had a pI50 in the assay listed under Bos taurus of 7.1. In addition, the MIC against Rhodotorula mucilaginosa is above 100 µg/mL.

With `CCCCCOC(=O)CC[C@H](NC(=O)c1nccc(OC)c1O)C(=O)OCCCCC`, the MIC in the assay with Rhodotorula mucilaginosa came to 12.5 µg/mL (≈ 28.5 µM).

In the assay on Rhodotorula mucilaginosa, `CCCCCCOC(=O)CC[C@@H](NC(=O)c1nccc(OC)c1O)C(=O)OCCCCCC` yielded an MIC of 100 µg/mL (≈ 214 µM).

Molecule `CCCCCCCCOC(=O)CC[C@H](NC(=O)c1nccc(OC)c1O)C(=O)OCCCCCCCC` gave a pI50 in the assay filed under Bos taurus of 5.7. The same molecule yielded an MIC against Rhodotorula mucilaginosa above 100 µg/mL.

In the assay on Rhodotorula mucilaginosa, `CCCCCCOC(=O)C[C@H](NC(=O)c1nccc(OC)c1O)C(=O)OCCCCCC` registered an MIC of 100 µg/mL (≈ 221 µM).

`CCCC[C@H]1C(=O)O[C@H](C)[C@H](NC(=O)c2cccc(NC=O)c2O)C(=O)O[C@@H](C)[C@@H]1OC(=O)CC(C)C` [ANTIMYCIN A3]: in the assay listed under Bos taurus, the pI50 is 7.4. In addition, the MIC with Rhodotorula mucilaginosa turned out to be 0.39 µg/mL (≈ 0.749 µM).
